OX1R antag-1 – OX1R (human) antagonism | inhibition, % at 6.6 µM | O43613 | OX1R-expressing cells, FRET antagonist read-out | 330,000 tested, 1.8% active; in the data active = inhibition mostly above about 38%, no sharp cut-off; inactive = mostly below about 40%;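 also: 0% = agonist challenge alone and 100% = reference antagonist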
CHO parental Ca – signal in parental CHO cells, OX1R antagonist counter-screen; parental CHO-K1, ATP-induced calcium, Fluo-8 fluorescence; inhibition, % at 5.6 µM; 330,000 tested, 0.63% active; AID 463079;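 active = inhibition above that plate's mean sample inhibition plus 3 SD, cut at about 26% in these data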;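 also: 0% = ATP-challenged DMSO wells and 100% = DMSO wells without ATP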
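Assay system: parental CHO cells; Read-out basis: percent inhibition of ATP-evoked calcium rise, normalized to controls; Benchmarks: ATP and no-ATP DMSO wells; Compound dosing: single nominal dose of 5.6 µM per compound; Signal: Fluo-8 calcium dye fluorescence; Also added: ATP as calcium-mobilizing challenge; Repeats: singlicate.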
TAAR1 ag – agonists of human TAAR1 | Q96RJ0 | CHO RD-HGA16 TAAR1, Fluo-8 calcium fluorescence; vehicle wells 0%, saturating PEA agonist 100% | activation, % at 3 µM | 360,000 tested, 0.99% active;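 active = activation above the mean activation of all test compounds in the run plus 3 SD, cut at about 38% in these data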
Target sequence (Q96RJ0 whole entry, looked up): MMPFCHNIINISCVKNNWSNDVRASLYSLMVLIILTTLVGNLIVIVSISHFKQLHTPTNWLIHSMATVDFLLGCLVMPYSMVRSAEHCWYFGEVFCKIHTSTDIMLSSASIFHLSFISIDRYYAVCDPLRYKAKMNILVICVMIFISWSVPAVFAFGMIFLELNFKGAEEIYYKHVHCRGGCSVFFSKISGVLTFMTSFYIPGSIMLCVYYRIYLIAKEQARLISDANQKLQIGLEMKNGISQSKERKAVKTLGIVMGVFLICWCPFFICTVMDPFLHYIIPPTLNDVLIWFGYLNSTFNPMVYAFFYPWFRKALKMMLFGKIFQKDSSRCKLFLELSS
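Test system: RD-HGA16 (CHO) cells co-expressing Gα16 and hTAAR1 | Doses: Single dose, 3 µM | Schedule: 17-24 h seeding, 75 min 37 °C dye, 30 min RT | Evaluation: % activation from peak over basal fluorescence ratio, DMSO-to-PEA scaled | Technique: Kinetic Fluo-8 calcium fluorescence | Benchmarks: Low control DMSO, high control PEA (EC100)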
OX1R antag-2 – antagonists of human orexin 1 receptor. O43613. CHO/OX1R cells, Fluo-8 calcium fluorescence, orexin A. inhibition, % at 5 µM. 330,000 tested, 0.43% active. AID 434989;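 active = inhibition above its plate's threshold, mean inhibition of all tested compounds on the plate plus 3 SD, cut at about 37% in these data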;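 also: 0% = orexin A challenge wells and 100% = SB-334867-A antagonist wells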
GPR7 antagonist – blocks human GPR7 receptor signaling; P48145; GPR7-expressing cells, fluorescence antagonist assay; inhibition, % at 4.4 µM; 290,000 tested, 1.1% active; in the data active = inhibition above about 16%, passing the limit was not always enough;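 also: cells stimulated with the agonist NPW; 0% = agonist with vehicle and 100% = vehicle without agonist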
Target sequence (P48145 whole entry, looked up): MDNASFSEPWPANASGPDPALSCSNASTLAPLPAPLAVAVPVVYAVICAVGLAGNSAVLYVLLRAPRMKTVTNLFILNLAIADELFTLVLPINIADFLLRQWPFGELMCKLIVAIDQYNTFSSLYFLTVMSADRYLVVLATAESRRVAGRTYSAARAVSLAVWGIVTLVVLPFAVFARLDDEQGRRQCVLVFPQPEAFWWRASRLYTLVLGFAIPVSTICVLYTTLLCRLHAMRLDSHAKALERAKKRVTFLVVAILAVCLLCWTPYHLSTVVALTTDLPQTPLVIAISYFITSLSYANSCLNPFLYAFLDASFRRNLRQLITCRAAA
TAAR1 antagonist – human TAAR1 antagonism. Q96RJ0. CHO RD-HGA16 TAAR1, Fluo-8 calcium fluorescence, antagonist. inhibition, % at 3 µM. 360,000 tested, 1.5% active. AID 624466;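 active = inhibition above a per-plate cutoff, the mean inhibition of test compounds on that plate plus 3 SD, cut at about 49% in these data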;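 also: 0% = DMSO plus EC80 beta-PEA response and 100% = DMSO alone without agonist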
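Test system: hTAAR1-expressing CHO RD-HGA16 cells, Gα16-coupled; Probe or stimulus: EC80 β-phenethylamine stimulus; Compound dosing: single nominal final test compound concentration of 3 µM; Timing: 140 s kinetic read after compound, 140 s after agonist; Signal: Fluo-8 calcium-sensitive fluorescence; Measure: % inhibition of agonist calcium response; Controls: DMSO and EC80 PEA controls.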
* hit, by the source's call; . = not tested or not shown. An excerpt weighted towards active compounds, which were near 4.5% of everything screened.

SMILES	OX1R antag-1	CHO parental Ca	TAAR1 ag	OX1R antag-2	GPR7 antagonist	TAAR1 antagonist
COCCN1CCN(C(=O)c2ccc3c(c2)S(=O)(=O)c2ccccc2C3=O)CC1	66*	-18	5	-1	.	-2
COc1ccc(-c2cc(C(=O)Nc3cc(OC)cc(C(=O)Nc4cccc(C(F)(F)F)c4)c3)[nH]n2)cc1	20	32*	10	22	.	55*
CCC(C)c1ccc(NC(=O)c2cccs2)cc1 (configuration not stated)	40*	-12	7	17	-1	-3
COc1ccccc1C(=O)NCCn1ccc2ccccc21	70*	-27	9	-1	-1	1
NS(=O)(=O)c1ccc(N=Nc2ccc(=O)[nH]c2O)cc1	74*	6	6	-17	7	-3
Cc1ccc(OC2CCN(C(=O)[C@@H](Cc3ccccc3)NC(=O)[C@H]3O[C@@H](n4ccc(=O)[nH]c4=O)[C@H](O)[C@@H]3O)CC2)cc1	.	.	0	.	.	-12
CCCN(CCC)CCN1CCN(C(=O)[C@H](CCc2ccccc2)NC(=O)[C@H]2O[C@@H](n3cnc4c(N)ncnc43)[C@H](O)[C@@H]2O)CC1	.	.	2	.	.	-6
COc1ccc(CN(C)C(=O)c2ccc(Oc3ccccc3)cc2)cc1F	13	-4	1	-27	13	32
CN(C)CCNC(=O)c1coc(=O)c(Br)c1	38	-12	1	-2	-18	15
CCC(=O)NC(Nc1sc2c(c1C(=O)OC)CCCC2)(C(F)(F)F)C(F)(F)F	27	46*	40*	7	-3	64*
CN(C)c1ccc2nsnc2c1[N+](=O)[O-]	39*	-1	3	-2	-5	-26
O=C(N[C@H](C(=O)N1CCC[C@H]1C(=O)NC1CCCC1)C1CCCCC1)c1ccc(Cl)cc1Cl	.	.	-1	.	.	-14
CC1C=CCC2C(=O)N(c3ccc(OC(=O)c4ccco4)cc3)C(=O)C12 (configuration not stated)	19	-4	1	-10	19*	-15
COCc1cc(N2CCNC[C@@H]2C)ccc1N1CCN(Cc2ccccc2)[C@H](C)C1	.	.	2	.	.	-7
O=C1NC[C@@H](CCCCN2CCN(CCc3ccc(O)cc3)C(=O)C2=O)N(Cc2ccccc2)C1=O	.	.	2	.	.	-8
COc1cc(C(=O)N/N=C/c2ccc3c(c2)c2ccccc2n3C)ccc1O	.	.	2	.	-19	13
Cc1ccc(S(=O)(=O)NNC(=S)NC(=O)c2ccc([N+](=O)[O-])cc2)cc1	70*	-6	2	-19	-1	-24
CC(=O)N1CCN(C(=S)c2ccc([N+](=O)[O-])cc2)CC1	76	1	4	-9	-17	1
CC(NC(=O)Cn1cnc2c1c(=O)n(C)c(=O)n2C)c1ccccc1 (configuration not stated)	16	-7	8	-12	-10	-3
C/C(=N\NC(=O)c1cc(O)ccc1O)c1cccc(NC(=O)c2ccc(Cl)cc2)c1	22	-7	5	-27	3	51*
NCCc1cnc[nH]1	-3	-2	2	-7	-2	0
Cc1nc(/N=C(\N)NC(=O)c2ccccc2)nc2ccccc12	72*	-22	.	27	-9	.
O=C(c1ccccc1)c1ccc(OCC(O)CNC2CCCc3ccccc32)cc1 (configuration not stated)	3	-22	19	-24	14	-22
O=C(CCSc1nnc(-c2ccco2)o1)Nc1ccc(Cl)cc1	14	-14	41*	-8	0	-19
O=c1c2ccccc2sc2ccc(C#CC3(O)CCCCC3)cc12	41	-24	7	-9	.	33
SMILES	OX1R antag-1	CHO parental Ca	TAAR1 ag	OX1R antag-2	GPR7 antagonist	TAAR1 antagonist
NC(=O)Nn1c(CCC(=O)O)ccc1-c1ccc(Cl)cc1	17	1	0	0	-6	7
Cc1cc(S(=O)(=O)c2ccc([N+](=O)[O-])cn2)ccc1Br	32	55*	7	34	.	41
CCOc1ccc(C(C)=O)cc1CSC(=N)N	12	-9	12	-10	-9	-6
CCOc1ccccc1N(CC(=O)Nc1ccc(OC)cc1OC)S(=O)(=O)c1ccccc1	50*	0	-2	-8	4	-32
Cc1cccc(Nc2ncccc2C(=O)NCc2cccs2)c1C	4	-3	38*	-21	2	29
Cc1noc(C)c1C(=O)OCC(=O)NCCc1ccc(Cl)cc1	7	-11	0	-16	20*	4
Cc1ccccc1S(=O)(=O)Oc1ccccc1C(=O)Oc1ccccc1	30	39*	10	27	-4	21
Cc1c(Cl)cnc(NC(=O)COC(=O)Cc2coc3ccc4ccccc4c23)c1Cl	19	-15	-1	-10	9	-11
O=C(Cc1ccccc1)NCC1CCCO1 (configuration not stated)	29	7	3	-5	1	-24
COc1ccc([C@H]2C[C@H](O)[C@@H](n3cc(C4CC4)nn3)CN2C(=O)C2CCCCC2)cc1	.	.	1	.	.	-17
COc1ccc(-c2oc(=O)c3cc(OC)c(OC)cc3c2-c2cc(F)cc(OC)c2)cc1	6	-32	0	-18	.	11
CCOc1ncccc1C(=O)Nc1ccc(C)c(S(=O)(=O)N2CCCCCC2)c1	4	34*	4	55*	.	40
N#C/C(=C/c1ccc(Sc2nc3ccccc3[nH]2)o1)c1cccc(F)c1	59*	-3	11	7	-7	44
CC(C)(C)c1ccc(CN(Cc2ccco2)Cc2nnnn2C2CCCC2)cc1	12	48*	2	-22	6	29
COc1ccc(S(=O)(=O)Nc2ccccc2C(F)(F)F)cc1	9	-12	3	-30	-8	5
CCOc1ccc(N2C(=O)CC(NCCc3ccncc3)C2=O)cc1 (configuration not stated)	11	-8	9	10	-11	-1
Cc1cc(C)c(OCCNCc2ccccc2)c(C)c1	-9	-18	10	-21	-6	0
CCc1ccc(N/C(N)=N/c2nc(CSc3ccccn3)cc(=O)[nH]2)cc1	19	-5	8	-5	-1	55*
COc1cc(NC(=O)c2ccc3c(c2)OCO3)c2ncccc2c1	67*	-12	7	-5	-6	6
COc1ccccc1NC(=O)COC(=O)c1cc(C)nc2ccccc12	43*	-24	7	20	.	20
O=c1[nH]cnc2nn(C3OC(CO)C(O)C3O)nc12 (configuration not stated)	.	.	2	.	.	-36
O=C(Cn1nc(-c2ccccc2)ccc1=O)NCc1ccc2c(c1)OCO2	72*	-9	18	0	18	-3
CSc1ccc(Cl)c(C(=O)NCCOc2cc(C(C)C)ccc2C)c1	20	-1	5	-22	-2	49*
COc1ccc(OC)c2[nH]c(C(=O)N/N=C/c3ccccc3O)cc12	17	-5	8	-19	14	0
C[C@H](CO)N1C[C@H](C)[C@@H](CN(C)S(=O)(=O)c2ccc(F)cc2)Oc2cc(Br)ccc2S1(=O)=O	.	.	8	.	.	40

Screens (PubChem BioAssay)
